The values below come from ChEMBL document CHEMBL2086304, “Synthesis and in vitro antimycobacterial and isocitrate lyase inhibition properties of novel 2-methoxy-2'-hydroxybenzanilides, their thioxo analogues and benzoxazoles” (Eur J Med Chem, 2012).

SMILES strings stand for the structures. ≈ marks a conversion by molar mass, not a printed value.

In assay [1] the test system is Mycobacterium tuberculosis. Description: Antimycobacterial activity against Mycobacterium tuberculosis 331/88 after 21 days by micromethod. Format: functional. The conditions noted are these: 331/88, 504 h. Put shortly:
(§1)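 Inocula: M. tuberculosis My 331/88 at 10^-3 dilution, M. avium My 330/88 at 10^-5, M. kansasii My 235/80 and clinical isolate 6509/96 at 10^-4. Compounds added in DMSO at 1000 down to 0.5 (twofold series). Read at 14 and 21 days, plus 7 days for M. kansasii. MIC taken as lowest concentration inhibiting growth.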

For assay [2], the system named is Mycobacterium kansasii. Kind of assay: Antimycobacterial activity against isoniazid resistance Mycobacterium kansasii 225/80 after 21 days by micromethod. It counts as functional. The settings on record: 225/80, 504 h.
Assay [3] can be described thus: Selectivity index, ratio of IC50 for human HepG2 cells to MIC for Mycobacterium tuberculosis 331/88 after 14 days. Format: functional. In short, it runs like this: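 Cytotoxicity in Hep G2 cells (passage 12), 10,000 cells/well, in MEM with 10% FBS, 1% glutamine and 1% nonessential amino acids. Cells preincubated 24 h, 37 °C, 5% CO2. Compounds in DMSO at eight concentrations in quadruplicate, 24 h. MTS-type reagent added for 1.5 h, A490 read, IC50 taken at 50% viability. SI = this IC50 over the 14-day M. tuberculosis MIC.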

The subject of assay [4] is Mycobacterium kansasii. Kind of assay: Antimycobacterial activity against Mycobacterium kansasii 6509/96 clinical isolate after 7 days by micromethod. Format: functional. The settings on record: 6509/96, 168 h. Put shortly: as §1
The next assay deals with HepG2. Kind of assay: Cytotoxicity against human HepG2 cells after 24 hrs by CellTiter-96 cell viability assay. It counts as functional, cell-based. The settings on record: HepG2, 24 h. In short, it runs like this:
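Hep G2 human hepatic cells (passage 12), 10,000 per well, grown 24 h at 37 °C, 5% CO2 in MEM with 1% glutamine, 10% FBS and 1% nonessential amino acids. Compounds in DMSO at eight increasing concentrations, quadruplicate, 24 h at 37 °C. Kit reagent added, 1.5 h at 37 °C, absorbance 490 nm. IC50 is the concentration reducing viability to 50% of control.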

For assay [5], the system named is Mycobacterium kansasii. Description: Antimycobacterial activity against Mycobacterium kansasii 6509/96 clinical isolate after 21 days by micromethod. Format: functional. The settings on record: 6509/96, 504 h. Put shortly: as §1
Assay [6] deals with Mycobacterium kansasii. Description: Antimycobacterial activity against isoniazid resistance Mycobacterium kansasii 225/80 after 7 days by micromethod. The settings on record: 225/80, 168 h. It counts as functional.
Assay [7] concerns Mycobacterium tuberculosis. Description: Antimycobacterial activity against Mycobacterium tuberculosis 331/88 after 14 days by micromethod. It counts as functional. The conditions noted are these: 331/88, 336 h. Put shortly:
as §1

Assay [8] has as its system Mycobacterium avium. Kind of assay: Antimycobacterial activity against isoniazid resistance Mycobacterium avium 330/88 after 21 days by micromethod. Format: functional. The settings on record: 330/88, 504 h. In short, it runs like this:
as §1

In assay [9] the target is T1, Isocitrate lyase (Mycobacterium tuberculosis) (UniProt P9WKK7).
T1 sequence (whole entry): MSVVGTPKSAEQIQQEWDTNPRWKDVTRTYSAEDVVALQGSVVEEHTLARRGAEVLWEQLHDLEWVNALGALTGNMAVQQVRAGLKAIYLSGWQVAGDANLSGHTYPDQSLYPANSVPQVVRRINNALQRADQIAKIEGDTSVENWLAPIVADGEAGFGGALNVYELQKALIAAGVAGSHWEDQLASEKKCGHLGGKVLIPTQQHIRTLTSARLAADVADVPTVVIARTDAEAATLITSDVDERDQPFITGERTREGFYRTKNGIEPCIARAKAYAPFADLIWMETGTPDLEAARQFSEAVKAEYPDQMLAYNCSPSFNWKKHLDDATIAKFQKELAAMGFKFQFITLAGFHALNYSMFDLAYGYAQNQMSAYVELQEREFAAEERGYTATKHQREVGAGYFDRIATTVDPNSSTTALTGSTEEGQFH
Description: Inhibition of Mycobacterium tuberculosis H37Rv isocitrate lyase expressed in Escherichia coli HB101 at 10 umol/L. In short, it runs like this: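 Isocitrate lyase assayed per Dixon–Kornberg in 96-well format. Buffer: 50 mmol/L KH2PO4, 4 mmol/L MgCl2, 4 mmol/L phenylhydrazine, 12 mmol/L cysteine, pH 7.0. Glyoxylate phenylhydrazone read at 324 nm. Compounds added in DMSO, with DMSO-alone inhibition subtracted.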

Assay [10] has as its system Mycobacterium kansasii. Kind of assay: Antimycobacterial activity against isoniazid resistance Mycobacterium kansasii 225/80 after 14 days by micromethod. Format: functional. The settings on record: 225/80, 336 h.
For assay [11], the system named is Mycobacterium avium. Kind of assay: Antimycobacterial activity against isoniazid resistance Mycobacterium avium 330/88 after 14 days by micromethod. It counts as functional. The settings on record: 330/88, 336 h. In short, it runs like this: as §1
Assay [12] relates to Mycobacterium kansasii. Kind of assay: Antimycobacterial activity against Mycobacterium kansasii 6509/96 clinical isolate after 14 days by micromethod. Format: functional. The settings on record: 6509/96, 336 h. Put shortly:
as §1

Turning to `COc1cc(Cl)ccc1C(=S)Nc1cc(C(F)(F)F)ccc1O`, the MIC in assay [1] was 62.5 µM (≈ 22.6 µg/mL); against Mycobacterium kansasii [2], 125 µM (≈ 45.2 µg/mL); in the assay with Mycobacterium kansasii [4] it was 32 µM (≈ 11.6 µg/mL); in the assay with Mycobacterium kansasii [5] it was 125 µM (≈ 45.2 µg/mL); with Mycobacterium kansasii [6], 32 µM (≈ 11.6 µg/mL); in assay [7], 32 µM (≈ 11.6 µg/mL). Moreover, the minimum inhibitory concentration (MIC) with Mycobacterium avium [8] stood at 62.5 µM (≈ 22.6 µg/mL); against Mycobacterium kansasii [10], 62.5 µM (≈ 22.6 µg/mL); against Mycobacterium avium [11], 32 µM (≈ 11.6 µg/mL); in the assay with Mycobacterium kansasii [12] it was 62.5 µM (≈ 22.6 µg/mL). The “Selectivity Index” value in [3] was 0.18. In the assay on HepG2, this compound had a half-inhibitory concentration (IC50) of 5.74 µM. In addition, the inhibition in assay [9] was 0%.

Take `COc1ccc(Cl)cc1C(=S)Nc1ccc(Br)cc1O`: the MIC in [1] was determined as 32 µM (≈ 11.9 µg/mL); against Mycobacterium kansasii [2] it was 62.5 µM (≈ 23.3 µg/mL); with Mycobacterium kansasii [4], 16 µM (≈ 5.96 µg/mL); against Mycobacterium kansasii [5], 32 µM (≈ 11.9 µg/mL); in the assay with Mycobacterium kansasii [6], 16 µM (≈ 5.96 µg/mL); in [7] it was 32 µM (≈ 11.9 µg/mL). In addition, the MIC in the assay on Mycobacterium avium [8] amounted to 125 µM (≈ 46.6 µg/mL); against Mycobacterium kansasii [10] it was 32 µM (≈ 11.9 µg/mL); in the assay on Mycobacterium avium [11], 62.5 µM (≈ 23.3 µg/mL); in the assay with Mycobacterium kansasii [12], 32 µM (≈ 11.9 µg/mL). The “Selectivity Index” value in [3] came out at 0.24. In the assay on HepG2, the IC50 was 7.6 µM. The compound also came in with an inhibition in assay [9] of 7%.

As for `COc1ccc(Cl)cc1C(=O)Nc1ccc(Br)cc1O`, the MIC in [1] turned out to be 8 µM (≈ 2.85 µg/mL); with Mycobacterium kansasii [2] it was 500 µM (≈ 178 µg/mL); against Mycobacterium kansasii [4], 250 µM (≈ 89.2 µg/mL); in the assay on Mycobacterium kansasii [5] it was 250 µM (≈ 89.2 µg/mL); against Mycobacterium kansasii [6], 500 µM (≈ 178 µg/mL); in assay [7], 4 µM (≈ 1.43 µg/mL). Also, the MIC in the assay with Mycobacterium avium [8] was determined as 500 µM (≈ 178 µg/mL); in the assay on Mycobacterium kansasii [10] it was 500 µM (≈ 178 µg/mL); in the assay on Mycobacterium avium [11], 500 µM (≈ 178 µg/mL); against Mycobacterium kansasii [12] it was 250 µM (≈ 89.2 µg/mL). For the same compound, the “Selectivity Index” value in assay [3] is on record as 2. In addition, in the assay on HepG2, the midpoint of inhibition, the IC50, lay at 7.98 µM. The compound further came in with an inhibition in assay [9] of 0%.

As to `COc1cc(Cl)ccc1C(=S)Nc1ccc(C(F)(F)F)cc1O`, the MIC in assay [1] was found to be 62.5 µM (≈ 22.6 µg/mL); with Mycobacterium kansasii [2], 62.5 µM (≈ 22.6 µg/mL); against Mycobacterium kansasii [4], 32 µM (≈ 11.6 µg/mL); with Mycobacterium kansasii [5] it was 62.5 µM (≈ 22.6 µg/mL); in assay [7], 32 µM (≈ 11.6 µg/mL); against Mycobacterium avium [8], 62.5 µM (≈ 22.6 µg/mL). Also, the MIC in the assay with Mycobacterium kansasii [10], against Mycobacterium avium [11] and with Mycobacterium kansasii [12] was 62.5 µM (≈ 22.6 µg/mL) in each case. Besides, the “Selectivity Index” value in assay [3] is 0.1. Moreover, in the assay on HepG2, the IC50 was determined as 3.14 µM. For the same compound, the inhibition in [9] turned out to be 23%.

With `COc1ccc(Cl)cc1C(=O)Nc1ccc(C(F)(F)F)cc1O`, the MIC in [1] is 500 µM (≈ 173 µg/mL); with Mycobacterium kansasii [2], 250 µM (≈ 86.4 µg/mL); with Mycobacterium kansasii [4], 250 µM (≈ 86.4 µg/mL); in the assay on Mycobacterium kansasii [5] it was 250 µM (≈ 86.4 µg/mL); in assay [7] it was 500 µM (≈ 173 µg/mL); in the assay with Mycobacterium avium [8], 62.5 µM (≈ 21.6 µg/mL). For the same compound, the minimal inhibitory concentration (MIC) with Mycobacterium kansasii [10] was found to be 250 µM (≈ 86.4 µg/mL); in the assay on Mycobacterium avium [11] it was 62.5 µM (≈ 21.6 µg/mL); against Mycobacterium kansasii [12], 250 µM (≈ 86.4 µg/mL). The “Selectivity Index” value in assay [3] is on record as 0.01. This compound also gave an IC50 with HepG2 of 4.91 µM. The inhibition in assay [9] turned out to be 2%.

Turning to `COc1ccc(Cl)cc1-c1nc2ccc(Br)cc2o1`, the MIC (in assay [1]; against Mycobacterium kansasii [2]; against Mycobacterium kansasii [4]; against Mycobacterium kansasii [5]; against Mycobacterium kansasii [6]; in [7]) was 125 µM (≈ 42.3 µg/mL) each time. Moreover, the minimum inhibitory concentration (MIC) in the assay on Mycobacterium avium [8], in the assay with Mycobacterium kansasii [10], in the assay on Mycobacterium avium [11] and against Mycobacterium kansasii [12] was 125 µM (≈ 42.3 µg/mL) throughout. Besides, in assay [9], the inhibition is 0%.

Take `COc1cc(Cl)ccc1C(=O)Nc1ccc(C(F)(F)F)cc1O`: the MIC is 250 µM (≈ 86.4 µg/mL) in assay [1]; 250 µM (≈ 86.4 µg/mL) with Mycobacterium kansasii [2]; 250 µM (≈ 86.4 µg/mL) in the assay on Mycobacterium kansasii [4]; 250 µM (≈ 86.4 µg/mL) in the assay with Mycobacterium kansasii [5]; 250 µM (≈ 86.4 µg/mL) in assay [7]; 62.5 µM (≈ 21.6 µg/mL) against Mycobacterium avium [8]. The MIC turned out to be 250 µM (≈ 86.4 µg/mL) against Mycobacterium kansasii [10], 62.5 µM (≈ 21.6 µg/mL) against Mycobacterium avium [11] and 250 µM (≈ 86.4 µg/mL) in the assay with Mycobacterium kansasii [12]. In assay [3], the “Selectivity Index” value turned out to be 0.02. In addition, in the assay with HepG2, it took 3.9 µM to reach half-maximal inhibition (IC50). The same compound registered an inhibition in assay [9] of 7%.

One may read the MIC as the least concentration at which growth counts as inhibited. Read a low MIC as inhibition by little substance. Broadly, the IC50 is the point on the concentration scale where inhibition reaches its midpoint. As a reminder, the inhibition is the drop in the measured response relative to a control, in per cent. A lower inhibition goes with a response near the control.
